# Compound activity deposited in PubChem by Johns Hopkins Ion Channel Center.
# RGS4 inh = RGS4 inhibitors, primary screen, cell-based, HEK293 M3R inducible RGS4, calcium flux; Fluo-4 calcium flux; hits give high values; triggered by carbachol at its EC20; B-score at 10 µM; 310,000 tested, 0.45% active; AID 463165, 2010;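 active = B-score, a plate-corrected calcium signal, over three deviations above library mean, with baseline fluorescence within five deviations of library mean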;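 also: RGS4 expression induced by doxycycline in cells with stable M3 receptor; B-score is computed from the integrated fluorescence ratio over baseline after carbachol; higher B-score means a larger calcium signal and so more RGS4 inhibition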
# Target sequence (P49798 whole entry, looked up): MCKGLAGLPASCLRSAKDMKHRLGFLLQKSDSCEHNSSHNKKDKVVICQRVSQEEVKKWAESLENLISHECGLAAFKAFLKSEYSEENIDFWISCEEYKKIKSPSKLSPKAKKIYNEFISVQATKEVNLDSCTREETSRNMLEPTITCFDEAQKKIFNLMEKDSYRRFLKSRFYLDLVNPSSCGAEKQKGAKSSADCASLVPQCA
# MrgX1 antagonist = antagonists of human MrgX1 receptor, primary screen, HEK293 cells, Fluo-4 calcium flux; 310,000 tested, 1.3% active; B-score at 10 µM; AID 588676, 2011; Mas-related G-protein coupled receptor member X1 (Homo sapiens), Q96LB2; BAM8-22 antagonism; hits give low values;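 active = calcium-response B-score plate-corrected more than 3 library SD below zero, starting fluorescence within 5 deviations, no agonist response on first addition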;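 also: peak minus trough fluorescence over baseline after final BAM8-22 challenge near maximal dose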
# Target sequence (Q96LB2 whole entry, looked up): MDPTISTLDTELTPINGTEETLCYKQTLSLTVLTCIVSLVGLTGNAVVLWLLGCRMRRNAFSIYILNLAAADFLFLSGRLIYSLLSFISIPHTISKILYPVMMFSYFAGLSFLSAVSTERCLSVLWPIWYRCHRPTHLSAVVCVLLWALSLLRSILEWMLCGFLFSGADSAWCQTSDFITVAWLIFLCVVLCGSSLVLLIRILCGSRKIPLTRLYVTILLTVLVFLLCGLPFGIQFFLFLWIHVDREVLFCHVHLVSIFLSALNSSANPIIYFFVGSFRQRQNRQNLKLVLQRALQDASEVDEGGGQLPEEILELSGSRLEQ
# MrgX1 ag = agonists of human MrgX1 receptor, primary screen, HEK293 cells, Fluo-4 calcium flux. 310,000 tested, 0.44% active. B-score at 10 µM. Mas-related G-protein coupled receptor member X1 (Homo sapiens), Q96LB2. Fluo-4 calcium fluorescence, agonist mode; hits give high values. AID 588627, 2011;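 active = calcium response B-score plate-corrected fluorescence ratio at least 3 library SD, with starting fluorescence B-score inside 5 SD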
#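 Material: MrgX1-expressing HEK293 cells; input: 15,000 cells per well; doses: test compound given as first of three sequential additions; schedule: overnight plating before 1 h dye loading; technique: Fluo-4 NW calcium-flux fluorescence, kinetic read; evaluation: baseline-normalised fluorescence change ratio, B-scored; control set: plate-wise positive and negative controls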
# RGS4 act = RGS4 potentiators or activators, primary screen, cell-based, HEK293 M3R inducible RGS4, calcium flux. 310,000 tested, 0.92% active. B-score at 10 µM. carbachol calcium flux Fluo4; hits give low values;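 active = B-score of the integrated calcium signal more than 4 SD below the library mean, with starting fluorescence not abnormally high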;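 also: negative B-score means reduced calcium response which marks RGS4 activation or potentiation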
#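 System: HEK293 FlpIn-TREx cells, stable M3R, doxycycline-inducible RGS4. Timing: overnight RGS4 induction, 30 min dye load 37 °C, 20 min compound RT. Also added: carbachol, ECmax concentration. Measured by: Fluo4 fluorescence kinetic imaging of calcium. Evaluation: integrated calcium ratio converted to B score.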
# MrgX1 allo act = positive allosteric modulators of MrgX1, primary screen, HEK293 cells, Fluo-4 calcium flux; Mas-related G-protein coupled receptor member X1 (Homo sapiens), Q96LB2; FDSS; hits give high values; B-score at 10 µM; 310,000 tested, 0.63% active; AID 588675, 2011;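 active = plate-corrected calcium response at least 3 library SD above typical, normal starting fluorescence, not activating the receptor alone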;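 also: compound read alongside a low EC10 to EC30 dose of BAM8-22 agonist; peak minus trough fluorescence over baseline measured at the second addition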
# * marks the source's active call; other numbers are inactive results; i = inactive; . = not tested or not shown. Compounds with a hit are over-represented: about 3.5% of the library has one in this group of screens.
SMILES,RGS4 inh,MrgX1 antagonist,MrgX1 ag,RGS4 act,MrgX1 allo act
O=C(CN(Cc1ccccc1)C(=O)CCC(=O)Nc1nccs1)NCc1ccccc1,i,i,i,i,i
CC(OC(=O)c1nccnc1N)C(=O)Nc1ccc(S(=O)(=O)N2CCCC2)cc1 (centres undefined),i,i,i,i,i
O=C(C1CCC(Cn2c(=S)[nH]c3ccccc3c2=O)CC1)N1CCOCC1 (centres undefined),i,i,i,i,i
COc1cc(/C=c2\s/c(=C(/C#N)C(=O)N3CCCC3)n(-c3ccccc3)c2=O)ccc1O,i,i,i,i,14*
Cc1c(C(=O)NCCC2=CCCCC2)oc2ccc(S(=O)(=O)N3CCC4(CC3)OCCO4)cc12,i,i,i,-8*,i
CCN1C(=O)[C@@H]2Cc3c([nH]c4ccccc34)C(c3ccc(OC)cc3)N2C1=S (some centres undefined),i,-4.5*,i,i,i
CCc1ccc(OCC(=O)NNC(=O)c2nn(CC)c(=O)c3ccccc23)cc1,i,i,i,i,9.6*
CC(=O)c1ccc(N2CCN(C(=O)C(=O)c3cn(CC(=O)N4CCCCCC4)c4ccccc34)CC2)cc1,i,i,i,i,i
CCOC(=O)C1C(=O)C=C(c2ccc(Br)cc2)CC1c1ccco1 (centres undefined),i,-5.7*,i,i,i
NS(=O)(=O)c1ccc(Nc2c([N+](=O)[O-])cncc2[N+](=O)[O-])cc1,i,i,35*,i,i
CC(C)(CNS(C)(=O)=O)SCc1ccc(Cl)cc1,i,i,i,i,i
CCc1nc2nc(C)c(NS(=O)(=O)c3ccc(Cl)s3)c(=O)n2[nH]1,i,i,i,i,i
Cc1ccc2c(c1)C1(C)C(C(C)(C)N2C=O)C1(Cl)Cl (centres undefined),i,i,i,i,13*
Oc1ccc(/C=N/n2cc(-c3ccccc3)[nH]c2=S)cc1,i,i,i,i,i
CCCN(CC(=O)Nc1ccccc1C)C(=O)c1ccc(=O)n(Cc2ccccc2)n1,i,i,i,i,i
O=[N+]([O-])/C=C/c1cc2ccccc2[nH]1,i,i,41*,i,i
COc1ccc(Cc2nc3ccc(C(=O)N(C)CCn4ccnc4)cc3o2)cc1OC,i,i,i,i,i
S=C(Nc1ccc(Cl)cc1Cl)Nc1ccccc1Oc1ccccc1,i,i,i,i,i
C/C(=C/C#N)Nc1ccc(C)cc1,i,i,i,i,12*
COc1ccc(-c2csc3ncnc(N4CCN(S(=O)(=O)c5ccc(C)cc5)CC4)c23)cc1,i,i,i,-7.5*,i
O=[N+]([O-])/C=C/c1c(OCc2ccccc2)ccc2ccccc12,13*,i,i,i,i
COc1ccc(S(=O)(=O)NC2CC(C)(C)NC(C)(C)C2)cc1C(C)C,i,i,i,i,i
N/C(=N\OC(=O)c1ccc(Cl)c(Cl)c1)c1cccc(CSc2ccccn2)c1,i,i,i,-7.5*,i
COC1=C/C(=C/c2c(N)n3nc(CC(=O)N4CCCCC4)sc3nc2=O)C=CC1=O,i,i,69*,i,i
COc1ccccc1C(=O)Nc1ccc2nc3n(c(=O)c2c1)CCCC3,i,i,i,i,i
SMILES,RGS4 inh,MrgX1 antagonist,MrgX1 ag,RGS4 act,MrgX1 allo act
Cn1c(=O)c2c(nc(SCCN3CCCCC3)n2Cc2ccc(Cl)cc2)n(C)c1=O,i,i,i,-7*,i
CCN(CC)S(=O)(=O)c1ccc(S(=O)(=O)N2CCCC(C(=O)NC3CC3)C2)cc1 (centres undefined),i,i,i,i,i
Cc1cc(/C=C2\C(=N)N3N=C(C(C)C)SC3=NC2=O)c(C)n1Cc1ccccc1,i,i,i,i,16*
COc1ccc(-c2nn(-c3ccccc3)cc2C(=O)NC(=S)NNC(=O)c2ccncc2)cc1,i,-4.6*,i,i,i
CC(=O)C1=C(O)C(=O)N(c2ccc(C)cc2)C1c1ccc([N+](=O)[O-])cc1 (centres undefined),i,i,i,i,i
CCn1c(C)nc2cc(C(=O)NNC(=S)NC(=O)c3ccccc3)ccc21,i,i,i,i,7.4*
COc1cc(/C=C2/C(=O)NN(c3ccc(Cl)cc3)C2=O)cc(Br)c1O,i,i,33*,i,i
Cc1c(NC(=S)NC(NC(=O)C(C)C)C(Cl)(Cl)Cl)c(=O)n(-c2ccccc2)n1C (centres undefined),i,i,i,i,i
NNC(=O)CNC(=O)c1cccc(Br)c1,i,i,i,i,6.5*
Cc1nnnn1/C(=C\c1ccccc1)C(=O)OCC(=O)NC(C)(C)C,i,i,i,i,i
CCN(CC)CCCN1C(=O)c2oc3ccccc3c(=O)c2C1c1cccs1 (centres undefined),i,i,i,i,11*
CCCCOc1ccc2c(c1)/C(=C(\C(Cl)=C(Cl)Cl)[N+](=O)[O-])N2,i,i,34*,i,i
O=C(CSc1nnc(CCc2ccccc2)n1-c1ccc(Cl)cc1)NCc1ccccc1,i,-4.8*,i,i,i
CC[N+](CC)(CC)CCOc1ccc(/C=C/c2ccccc2)cc1,.,-5.1*,i,.,i
Cc1cccc(C)c1NC(=S)Nc1ccc(Cl)c(Cl)c1,i,i,32*,i,i
Cc1cccc(N2CCN(C(=O)CCCn3c(=O)c4cccn4c4cccnc43)CC2)c1C,i,i,i,i,i
O=C(CSc1nnc(-c2cccnc2)n1Cc1ccco1)N1c2ccccc2Sc2ccccc21,.,-4.5*,i,.,i
O=C(CC1Sc2ccccc2NC1=O)Nc1ccccc1[N+](=O)[O-] (centres undefined),i,-6.7*,i,i,i
Cn1cccc1CC(=O)N/N=C/c1ccc([N+](=O)[O-])cc1,i,i,i,i,7.6*
CN(C)C=Nc1nonc1-c1ccccc1,i,i,i,i,i
COc1ccc(/C=N\NC(=O)c2ccccc2)cc1COc1ccccc1,i,i,i,i,i
CC1CCN(C(=O)c2ccc3c(c2NCCO)C(=O)c2ccccc2C3=O)CC1,i,i,i,i,9.9*
CCC(C(=O)OCCOCCN(CC)CC)c1ccccc1 (centres undefined),i,i,i,i,i
